The results in this text go back to ChEMBL document CHEMBL1126117, “Synthesis and chemical characterization of N-substituted phenoxazines directed toward reversing vinca alkaloid resistance in multidrug-resistant cancer cells” (J Med Chem, 1992).

SMILES strings stand for the structures.

Test [1] concerns KB. Briefly: Increase in the accumulation of vincristine in multi-drug resistant KB8-5 (HeLa variant) cell line in vitro. It counts as functional, Homo sapiens. Also on record: concentration or dose not given beside the values. In a few lines:
(§1)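 Radiolabel accumulation. Cell monolayers (2×10^6 cells, attached overnight; KBChR-8-5 kept with 10 ng/mL colchicine) were washed and held 10 min in physiologic Tris buffer. They were then given serum-free RPMI-1640 in 25 mM Hepes, pH 7.4, with [3H]VCR (70.4 nM) or [3H]VLB (49.5 nM), ±modulator at 100 μM (<0.1% DMSO), for 2 h at room temperature. Cells were washed in ice-cold PBS, trypsinized and scintillation-counted, with cell number counted per dish. Percent control = uptake with/without modulator ×100. Mean of two experiments, each done in triplicate.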

Test [2] concerns KB. The test is described as follows: Increase in the accumulation of vinblastine in multi-drug resistant KB8-5 (HeLa variant) cell line in vitro. It counts as functional, Homo sapiens. Also on record: concentration or dose not given beside the values. An outline of the steps:
as §1

Test [3] deals with GC3/Cl. Briefly: Increase in the accumulation of vincristine in multi-drug resistant GC3/Cl (human adenocarcinoma) cell line in vitro. In kind it is functional.
Test [4] concerns KB. The test is described as follows: Percent control was evaluated by measuring the ability to increase the vinca alkaloid, vincristine(VCR) in KB8-5 cell line. In kind it is functional, Homo sapiens. An outline of the steps:
as §1

Test [5] relates to KB. Briefly: Percent control was evaluated by measuring the ability to increase the vinca alkaloid, vinblastine(VLB) in KB8-5 cell line. It counts as functional, Homo sapiens. An outline of the steps:
as §1

For test [6], the system named is GC3/Cl. Briefly: Inhibitory concentration was evaluated by measuring the potentiation of VCR cytotoxicity in GC3/Cl cell line. In kind it is functional, cell-based. As to conditions: Homo sapiens. An outline of the steps:
(§2)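 Colony-formation assay. Cells were given graded VCR or VLB continuously for 7 days at 37 °C, with or without modulator at the concentration that alone reduced colony formation by 10%. Colonies were then stained with crystal violet and counted. Vinca IC50 values were derived with and without modulator, and the result was expressed as fold potentiation.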

Test [7] concerns GC3/Cl. The test is described as follows: Concentration required to produce 50% reduction in clonogenic survival of GC3/Cl cell line. It counts as functional, cell-based. Conditions: Homo sapiens. In a few lines: (§3)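 Clonogenic survival. KBChR-8-5 cells were plated in triplicate at 1000/well and GC3 cells at 3000/well. After 24 h the medium was replaced with fresh medium holding modulator at 1-100 μM (final 0.1% DMSO). Cells were kept 7 days at 37 °C, then stained with crystal violet and the colonies counted. The 50% and 10% colony-reduction concentrations were read from concentration-survival curves versus controls.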

Test [8] deals with KB. Briefly: Inhibitory concentration was evaluated by measuring the potentiation of VCR cytotoxicity in KB8-5 cell line. It counts as functional, cell-based. Conditions: Homo sapiens. In a few lines:
as §2

In test [9] the test system is GC3/Cl. Briefly: Concentration required to produce 10% reduction in clonogenic survival of GC3/Cl cell line. As to conditions: Homo sapiens. It counts as functional, cell-based. An outline of the steps: as §3
The test system of test [10] is KB. The test is described as follows: Concentration required to produce 50% reduction in clonogenic survival of KB8-5 cell line. In kind it is functional, cell-based. Conditions: Homo sapiens. An outline of the steps: as §3
The test system of test [11] is KB. The test is described as follows: Inhibitory concentration was evaluated by measuring the potentiation of VLB cytotoxicity in KB8-5 cell line. As to conditions: Homo sapiens. In kind it is functional, cell-based. An outline of the steps:
as §2

The subject of test [12] is GC3/Cl. Briefly: Inhibitory concentration was evaluated by measuring the potentiation of VLB cytotoxicity in GC3/Cl cell line. It counts as functional, cell-based. Conditions: Homo sapiens. In a few lines: as §2
Test [13] deals with KB. Briefly: Concentration required to produce 10% reduction in clonogenic survival of KB8-5 cell line. As to conditions: Homo sapiens. It counts as functional. An outline of the steps: as §3
Test [14] concerns GC3/Cl. Briefly: Increase in the accumulation of vinblastine in multi-drug resistant GC3/Cl (human adenocarcinoma) cell line in vitro. In kind it is functional. Also on record: concentration or dose not given beside the values.

For `O=C(N1c2ccccc2Oc2ccccc21)C(F)(F)F`, the values for the Control in the test with KB [1], in the test with KB [2] and in the test on GC3/Cl [3] were 415%, 827% and 230%, respectively.
The corresponding values for `CCN(CC)CC(=O)N1c2ccccc2Oc2ccccc21` are 184%, 953% and 160%.
As to `O=C(CCl)N1c2ccccc2Oc2ccccc21`, the Control is listed as 138% in the test with KB [4] and 236% in the test with KB [5].
Regarding `OCCN(CCO)CCCN1c2ccccc2Oc2ccccc21`, the Control with KB [1] was determined as 473%; in the test with KB [2], 1666%; with GC3/Cl [14] it was 1070%. For the same compound, the IC50 (commonly the concentration that gives 50% inhibition) in the test with GC3/Cl [6] turned out to be 0.0048 µM; in the test on GC3/Cl [7] it was 37 µM; in the test with KB [8], 0.0059 µM; in the test on KB [10], 38 µM; with KB [11] it was 0.0027 µM; with GC3/Cl [12], 0.002 µM. In addition, the IC10 in the test with GC3/Cl [9] and in the test on KB [13] was 25 µM in each case.
Consider `c1ccc2c(c1)Oc1ccccc1N2CCCN1CCCCC1`, for which the Control with KB [1] is 435%; with KB [2] it was 1227%; in the test with GC3/Cl [14], 633%.
For the compound `c1ccc2c(c1)Oc1ccccc1N2CCCN1CCCC1`, the Control in the test with KB [1] was determined as 408%; in the test with KB [2] it was 969%; with GC3/Cl [3], 250%; in the test with GC3/Cl [14], 757%.
Turning to `ClCCCCN1c2ccccc2Oc2ccccc21`, the Control in the test on KB [1] came out at 398%; in the test with KB [2], 792%; in the test on GC3/Cl [14] it was 361%.
As for `c1ccc2c(c1)Oc1ccccc1N2CCCCN1CCOCC1`, the Control is on record as 702% in the test on KB [1], 2684% in the test on KB [2] and 1175% in the test with GC3/Cl [14]. For the same compound, the IC50 with GC3/Cl [6] turned out to be 0.0024 µM; in the test with GC3/Cl [7], 17 µM; in the test with KB [8] it was 0.0045 µM; in the test with KB [10], 18 µM; in the test on KB [11], 0.002 µM; with GC3/Cl [12], 0.002 µM. Further, the IC10 (usually the concentration at which the effect reaches the 10% level) with GC3/Cl [9] worked out at 10 µM; with KB [13], 6 µM.
Regarding `CCN(CC)CCCN1c2ccccc2Oc2ccccc21`, the figures for the Control in the test with KB [1], with KB [2] and in the test with GC3/Cl [14] were 546%, 2123% and 1025%, respectively. Besides, the IC50 was determined as 10 µM in the test with GC3/Cl [7] and 15 µM in the test with KB [10].
As to `CCN(CC)CCCCN1c2ccccc2Oc2ccccc21`, the Control in the test with KB [1] amounted to 211%; with KB [2], 697%; with GC3/Cl [14] it was 737%.
For `c1ccc2c(c1)Oc1ccccc1N2CCCN1CCOCC1`, the Control with KB [1] was 742%; in the test on KB [2], 1717%; in the test on GC3/Cl [14] it was 960%. In addition, the half-inhibitory concentration (IC50) in the test on GC3/Cl [6] is 0.0021 µM; in the test on GC3/Cl [7], 40 µM; in the test with KB [8], 0.0019 µM; in the test on KB [10] it was 73 µM; in the test on KB [11], 0.0016 µM; with GC3/Cl [12] it was 0.002 µM. In addition, the IC10 in the test on GC3/Cl [9] and in the test on KB [13] was 25 µM in each case.
Consider `c1ccc2c(c1)Oc1ccccc1N2CCCCN1CCCC1`, for which the Control amounted to 198% with KB [1], 477% with KB [2] and 1315% with GC3/Cl [14]. The IC50 in the test with GC3/Cl [7] was 7 µM; with KB [10], less than 7 µM.
For `O=C(CN1CCN(CCO)CC1)N1c2ccccc2Oc2ccccc21`, the results for the Control in the test on KB [1] and with KB [2] were 280% and 776%, respectively.
As for `OCCN(CCO)CCCCN1c2ccccc2Oc2ccccc21`, the Control was found to be 92% in the test on KB [1], 403% with KB [2] and 1165% in the test on GC3/Cl [14]. The values for the IC50 with GC3/Cl [7] and in the test on KB [10] were 16 µM and less than 10 µM, respectively.
Turning to `OCCN1CCN(CCCN2c3ccccc3Oc3ccccc32)CC1`, the Control in the test on KB [1] stood at 343%; in the test with KB [2], 824%; in the test on GC3/Cl [14] it was 879%.
Turning to `ClCCCN1c2ccccc2Oc2ccccc21`, the Control with KB [1] was determined as 454%; in the test on KB [2] it was 342%; in the test with GC3/Cl [14] it was 570%. For the same compound, the IC50 with GC3/Cl [6] is 0.002 µM; with GC3/Cl [7] it was 83 µM; in the test with KB [8], 0.0118 µM; in the test on KB [10] it was 57 µM; with KB [11], 0.0053 µM; with GC3/Cl [12] it was 0.0017 µM. Further, the IC10 stood at 50 µM with GC3/Cl [9] and 20 µM in the test on KB [13].
As to `c1ccc2c(c1)Oc1ccccc1N2CCCCN1CCCCC1`, the Control is 196% with KB [1], 1071% in the test on KB [2] and 1121% in the test on GC3/Cl [14]. In addition, the values for the 50% inhibitory concentration (IC50) in the test on GC3/Cl [7] and with KB [10] were 7 µM and less than 7 µM, respectively.
`O=C(CN1CCCCC1)N1c2ccccc2Oc2ccccc21`: the Control came out at 326% in the test on KB [1] and 2023% with KB [2]. The IC50 came out at 0.0029 µM with GC3/Cl [6]; 88 µM with GC3/Cl [7]; 0.006 µM with KB [8]; 73 µM with KB [10]; 0.0023 µM in the test with KB [11]; 0.0022 µM in the test on GC3/Cl [12]. Also, the 10% effect concentration (IC10) in the test on GC3/Cl [9] and with KB [13] was 40 µM throughout.
`O=C(CN1CCOCC1)N1c2ccccc2Oc2ccccc21`: the Control in the test with KB [1] worked out at 290%; with KB [2], 674%.
Consider `OCCN1CCN(CCCCN2c3ccccc3Oc3ccccc32)CC1`, for which the Control in the test with KB [1] is 91%; in the test on KB [2], 188%; in the test on GC3/Cl [14], 1340%. Also, the half-maximal inhibitory concentration (IC50) in the test on GC3/Cl [7] was 7 µM; in the test on KB [10], less than 7 µM.
Consider `O=C(CN1CCCC1)N1c2ccccc2Oc2ccccc21`, for which the figures for the Control in the test with KB [1] and in the test with KB [2] were 188% and 776%, respectively.
`COc1ccc(CCN(C)CCCC(C#N)(c2ccc(OC)c(OC)c2)C(C)C)cc1OC` (stereo not given) returned a Control with KB [2] of 1124%.
